Measured values taken from ChEMBL document CHEMBL4406921, “Discovery of Axelopran (TD-1211): A Peripherally Restricted μ-Opioid Receptor Antagonist” (ACS Med Chem Lett, 2019).

How the values were obtained:
Mu-type opioid receptor [1] = biological target: T1, Mu-type opioid receptor (Homo sapiens, UniProt P35372); experiment: Displacement of [3H]-DPN from recombinant human mu opioid receptor expressed in CHO-K1 cell membranes by radioligand binding assay
Method in brief: (§1)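 Membranes from CHO-K1 cells stably transfected with human recombinant μ or δ receptor, or guinea pig κ receptor; competition with [3H]-DPN radioligand; affinity reported as pKi.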

[2] = biological target: Delta-type opioid receptor (Homo sapiens, UniProt P41143); experiment: Displacement of [3H]-DPN from recombinant human delta opioid receptor expressed in CHO-K1 cell membranes by radioligand binding assay; method in brief: as §1
Sequence of Delta-type opioid receptor (P41143 whole entry): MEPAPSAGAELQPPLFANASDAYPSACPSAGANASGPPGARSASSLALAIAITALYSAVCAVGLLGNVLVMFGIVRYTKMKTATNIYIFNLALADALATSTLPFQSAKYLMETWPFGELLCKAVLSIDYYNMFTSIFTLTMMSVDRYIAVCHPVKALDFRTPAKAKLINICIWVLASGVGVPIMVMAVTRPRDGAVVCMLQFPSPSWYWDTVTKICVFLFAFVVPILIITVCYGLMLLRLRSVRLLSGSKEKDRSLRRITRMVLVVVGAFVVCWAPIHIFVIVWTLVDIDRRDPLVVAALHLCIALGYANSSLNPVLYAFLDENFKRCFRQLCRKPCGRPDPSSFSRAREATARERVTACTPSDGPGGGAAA

[3] = biological target: Kappa-type opioid receptor (Cavia porcellus, UniProt P41144); experiment: Displacement of [3H]-DPN from guinea pig kappa opioid receptor expressed in CHO-K1 cell membranes by radioligand binding assay; method in brief: as §1
Sequence of Kappa-type opioid receptor (P41144 whole entry): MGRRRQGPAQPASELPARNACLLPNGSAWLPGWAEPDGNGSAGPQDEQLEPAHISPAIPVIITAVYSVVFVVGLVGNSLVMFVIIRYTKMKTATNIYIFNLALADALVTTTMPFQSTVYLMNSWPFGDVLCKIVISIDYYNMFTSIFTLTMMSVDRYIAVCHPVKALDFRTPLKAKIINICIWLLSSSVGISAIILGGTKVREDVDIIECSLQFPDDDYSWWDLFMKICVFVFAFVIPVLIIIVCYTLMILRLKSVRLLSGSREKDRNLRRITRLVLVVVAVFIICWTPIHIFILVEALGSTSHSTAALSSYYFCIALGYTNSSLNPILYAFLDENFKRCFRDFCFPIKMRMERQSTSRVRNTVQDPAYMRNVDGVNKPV

Mu-type opioid receptor [4] = biological target: T1, Mu-type opioid receptor; experiment: Antagonist activity at human recombinant mu opioid receptor expressed in CHO-K1 cell membranes assessed as intrinsic activity at 10 pM to 20 uM incubated for 30 mins in presence of Eu-GTP by DELFIA GTP binding assay relative to DAMGO
[5] = Half life in rat liver microsomes at 3 uM; assay type: ADME, Microsome
[6] = Half life in dog liver microsomes at 3 uM; assay type: ADME, Canis lupus familiaris, Microsome
[7] = Half life in human liver microsomes at 3 uM; assay type: ADME, Microsome
[8] = Permeability coefficient, Kp in human Caco2 cells; assay type: ADME, cell-based; conditions: Caco-2, read-out: Kp
[9] = Cmax in Sprague-Dawley rat at 5 mg/kg, po administered via gavage; assay type: ADME, organism-based; design: dose 5 mg/kg, route oral; conditions: in vivo
[10] = AUC(0 to t) in Sprague-Dawley rat at 5 mg/kg, po administered via gavage; assay type: ADME, organism-based; conditions: in vivo
[11] = Half life in Sprague-Dawley rat at 5 mg/kg, po administered via gavage; assay type: ADME, organism-based; conditions: in vivo
[12] = Oral bioavailability in Sprague-Dawley rat at 5 mg/kg administered via gavage; assay type: ADME, organism-based; conditions: in vivo
Mus musculus [13] = experiment: Inhibition of morphine-induced delays in intestinal transit in po dosed ICR mouse administered via gavage pretreated with compound and 30 mins later injected with morphine followed 5 mins later by ingestion of test meal and measured after 60 mins; assay type: functional; conditions: for ED50: read-out: ID50 (the source's name)
Method in brief: (§2)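 Mice dosed orally; reversal of morphine-induced delay in intestinal transit, delay in gastric emptying, or hot plate antinociception measured; dose-dependent responses fitted to give ID50 in mg/kg.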

Mus musculus [14] = experiment: Inhibition of morphine-induced delays in gastric emptying in po dosed ICR mouse administered via gavage pretreated with compound and 30 mins later injected with morphine followed 5 mins later by ingestion of test meal and measured after 60 mins; assay type: functional; conditions: for ED50: read-out: ID50 (the source's name); method in brief: as §2
Mus musculus [15] = experiment: Inhibition of morphine-induced antinociceptive activity in po dosed ICR mouse administered via gavage pretreated with compound and 30 mins later injected with morphine and measured after 30 mins by hot plate test; assay type: functional; conditions: for ED50: read-out: ID50 (the source's name); method in brief: as §2
Mus musculus [16] = species on record: Mus musculus; experiment: Peripheral selectivity index, ratio of ID50 for inhibition of morphine-induced antinociceptive activity in ICR mouse to ID50 for inhibition of morphine-induced delays in intestinal transit in ICR mouse; assay type: functional
Method in brief: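 Mice were dosed orally with antagonist at several doses and challenged with morphine. ID50 values were taken from dose-dependent reversal of morphine-induced hot plate antinociception (CNS) and of morphine-induced delay in intestinal transit (peripheral). The index is the hot plate ID50 divided by the intestinal transit ID50.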

Mus musculus [17] = species on record: Mus musculus; experiment: Peripheral selectivity index, ratio of ID50 for inhibition of morphine-induced delays in gastric emptying in ICR mouse to ID50 for inhibition of morphine-induced delays in intestinal transit in ICR mouse; assay type: functional

T1 sequence (P35372 whole entry): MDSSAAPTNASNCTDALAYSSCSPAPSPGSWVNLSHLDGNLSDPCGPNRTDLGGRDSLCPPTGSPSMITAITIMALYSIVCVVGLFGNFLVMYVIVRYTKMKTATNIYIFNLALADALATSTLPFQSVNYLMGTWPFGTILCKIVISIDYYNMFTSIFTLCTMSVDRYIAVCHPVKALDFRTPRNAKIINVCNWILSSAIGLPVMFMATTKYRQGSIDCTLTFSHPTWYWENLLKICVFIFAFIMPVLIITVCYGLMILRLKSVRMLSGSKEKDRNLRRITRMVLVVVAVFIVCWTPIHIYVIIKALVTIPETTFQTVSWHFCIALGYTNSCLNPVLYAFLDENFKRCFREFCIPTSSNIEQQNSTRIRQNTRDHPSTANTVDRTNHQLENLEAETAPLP

Row | SMILES | Ki (Mu-type opioid receptor [1]) [nM] | Ki [2] [nM] | Ki [3] [nM] | Intrinsic activity (Mu-type opioid receptor [4]) [%] | half-life at 3 µM [5] [h] | half-life at 3 µM [6] [h] | half-life at 3 µM [7] [h] | Papp [8] [×10⁻⁶ cm/s] | Cmax [9] [ng/mL] | AUC(0-t) [10] [ng·h/mL] | half-life [11] [h] | bioavailability [12] [%] | inhibition (Mus musculus [13]) | ED50 (Mus musculus [13]) [mg/kg] | inhibition (Mus musculus [14]) | ED50 (Mus musculus [14]) [mg/kg] | inhibition (Mus musculus [15]) | ED50 (Mus musculus [15]) [mg/kg] | Selectivity Index (Mus musculus [16]) | Selectivity Index (Mus musculus [17])
1 | NC(=O)c1cccc([C@H]2C[C@H]3CC[C@@H](C2)N3CCN(CC2CCCCC2)C(=O)Cc2nnn[nH]2)c1 | 0.398 | 3.16 | 1.58 | 0 | 1.5 | 1.5 | 1.5 | < 1 |  |  |  |  |  |  |  |  |  |  |  | 
2 | CS(=O)(=O)CC(=O)N(CCN1[C@@H]2CC[C@H]1C[C@@H](c1cccc(C(N)=O)c1)C2)CC1CCCCC1 | 0.1 | 1.26 | 0.1 | 0 | 0.833 | 0.467 | 1.5 | 18 | 880 | 1300 | 1 | 60 | Dose-dependent effect | 0.49 | Dose-dependent effect | 0.33 | Dose-dependent effect | 24 | 49 | 73
3 | CCC(CC)CN(CCCCN1[C@@H]2CC[C@H]1C[C@@H](c1cccc(C(N)=O)c1)C2)C(=O)CO | 0.631 | 20 |  | -1 | 1.5 | 1.5 | 0.35 |  |  |  |  |  |  |  |  |  |  |  |  | 
4 | NC(=O)c1cccc([C@H]2C[C@H]3CC[C@@H](C2)N3CCN(CC2CCOCC2)C(=O)CO)c1 | 12.6 | 200 | 6.31 | 0 | 1.5 | 1.5 | 1.5 | < 1 |  |  |  |  |  |  |  |  |  |  |  | 
5 | C[C@H]1CN(CCCc2ccccc2)CC[C@@]1(C)c1cccc(O)c1 | 0.1 | 1.26 | 0.794 | -21 | 0.1 |  |  |  |  |  |  |  |  |  |  |  |  |  |  | 
6 | NC(=O)c1cccc([C@H]2C[C@H]3CC[C@@H](C2)N3CCN(CC2CCCCC2)C(=O)CO)c1 | 0.1 | 3.98 | 0.126 | -3 | 1.28 | 0.3 | 1.32 | 40 | 290 | 430 | 1.3 | 61 | Dose-dependent effect | 0.1 | Dose-dependent effect | 0.046 | Dose-dependent effect | 4.2 | 42 | 91
7 | CC(=O)N(CCN1[C@@H]2CC[C@H]1C[C@@H](c1cccc(C(N)=O)c1)C2)CC1CCCCC1 | 0.1 | 1.58 | 0.126 | -1 | 1.23 | 0.267 | 1.05 |  |  |  |  |  |  |  |  |  |  |  |  | 
8 | CCC(CC)CN(CCCN1[C@@H]2CC[C@H]1C[C@@H](c1cccc(C(N)=O)c1)C2)C(=O)CO |  | 3.16 | 0.2 | 3 | 1.48 | 1.5 | 1.5 | 20 |  |  |  |  |  |  |  |  |  |  |  | 
9 | C[C@H]1CN(CCC(=O)O)CC[C@@]1(C)c1cccc(O)c1 | 631 | 3160 |  | 4 | > 1.5 |  |  | < 1 |  |  |  |  |  |  |  |  |  |  |  | 
10 | CCC(CC)CN(CCCCCCN1[C@@H]2CC[C@H]1C[C@@H](c1cccc(C(N)=O)c1)C2)C(=O)CO | 1 | 25.1 |  | -2 | 0.433 | 0.15 | 0.15 |  |  |  |  |  |  |  |  |  |  |  |  | 
11 | NC(=O)c1cccc([C@H]2C[C@H]3CC[C@@H](C2)N3CCN(Cc2ccccc2)C(=O)CO)c1 |  | 5.01 | 0.2 | -3 | 1.42 | 1.5 | 1.5 | 21 |  |  |  |  |  |  |  |  |  |  |  | 
12 | CC(C)(C)C(=O)N(CCN1[C@@H]2CC[C@H]1C[C@@H](c1cccc(C(N)=O)c1)C2)CC1CCCCC1 | 0.126 | 2 | 0.158 | 3 | 0.2 | 0.0333 | 0.15 |  |  |  |  |  |  |  |  |  |  |  |  | 
13 | NC(=O)c1cccc([C@H]2C[C@H]3CC[C@@H](C2)N3CCN(CC2CCC2)C(=O)CO)c1 | 1.58 | 31.6 | 0.631 | 13 | 1.5 | 1.5 | 1.5 | 14 |  |  |  |  |  |  |  |  |  |  |  | 
14 | CCC(CC)CN(CCCCCN1[C@@H]2CC[C@H]1C[C@@H](c1cccc(C(N)=O)c1)C2)C(=O)CO | 0.631 | 20 |  | 1 | 0.467 | 0.317 | 0.2 |  |  |  |  |  |  |  |  |  |  |  |  | 
15 | NC(=O)c1cccc([C@H]2C[C@H]3CC[C@@H](C2)N3CCN(CC2CCC(F)(F)CC2)C(=O)CO)c1 | 0.126 | 12.6 | 0.251 | -5 | 1.5 | 1.5 | 1.5 | 14 | 390 | 1200 | 2 | 30 | Dose-dependent effect | 0.23 | Dose-dependent effect | 0.03 | Dose-dependent effect | 4.4 | 19 | 147
16 | COC(=O)N(CCN1[C@@H]2CC[C@H]1C[C@@H](c1cccc(C(N)=O)c1)C2)CC1CCCCC1 | 0.126 | 2.51 | 0.2 | 7 | 0.0333 | 0.0333 | 0.117 |  |  |  |  |  |  |  |  |  |  |  |  | 
17 | CC(C)NC(=O)N(CCN1[C@@H]2CC[C@H]1C[C@@H](c1cccc(C(N)=O)c1)C2)CC1CCCCC1 | 0.2 | 1.26 | 0.158 | 21 | 0.333 | 0.233 |  | 36 |  |  |  |  |  |  |  |  |  |  |  | 
18 | O=C1CC[C@@]2(O)[C@H]3Cc4ccc(O)c5c4[C@@]2(CCN3CC2CC2)[C@H]1O5 [NALTREXONE] |  |  |  |  |  |  |  | 84 |  |  |  |  |  | 0.6 |  | 0.5 |  | 0.82 |  | 
19 | NC(=O)c1cccc([C@H]2C[C@H]3CC[C@@H](C2)N3CCN(CCc2ccccc2)C(=O)CO)c1 |  | 20 |  |  | 0.567 | 1.02 | 1.5 | 16 |  |  |  |  |  |  |  |  |  |  |  | 
20 | CCCCCCN(CCN1[C@@H]2CC[C@H]1C[C@@H](c1cccc(C(N)=O)c1)C2)C(=O)CO | 0.794 | 63.1 | 3.16 | -9 | 1.18 | 0.183 | 1.5 | 45 |  |  |  |  |  |  |  |  |  |  |  | 
21 | CS(=O)(=O)N(CCN1[C@@H]2CC[C@H]1C[C@@H](c1cccc(C(N)=O)c1)C2)CC1CCCCC1 | 0.251 | 7.94 | 0.794 | 1 | 0.217 | 0.0333 | 0.317 |  |  |  |  |  |  |  |  |  |  |  |  | 
22 | NC(=O)c1cccc([C@H]2C[C@H]3CC[C@@H](C2)N3CCN(CC2CCCCC2)C(=O)c2ccco2)c1 | 0.1 | 1.26 | 0.1 | 1 | 0.167 | 0.0333 | 0.283 |  |  |  |  |  |  |  |  |  |  |  |  | 
23 | NC(=O)c1cccc([C@H]2C[C@H]3CC[C@@H](C2)N3CCN(CC2CCCC2)C(=O)CO)c1 | 0.251 | 15.8 | 0.316 | 4 | 1.5 | 0.233 | 1.5 | 12 |  |  |  |  |  |  |  |  |  |  |  | 
24 | CCC(CC)CN(CCN1[C@@H]2CC[C@H]1C[C@@H](c1cccc(C(N)=O)c1)C2)C(=O)CO | 0.158 | 12.6 | 0.126 | 9 | 1.5 | 1.25 | 1.5 | 32 |  |  |  |  |  |  |  |  |  |  |  | 
25 | CN(C)S(=O)(=O)N(CCN1[C@@H]2CC[C@H]1C[C@@H](c1cccc(C(N)=O)c1)C2)CC1CCCCC1 | 0.2 | 2 | 0.2 | 0 | 0.133 | 0.0833 | 0.15 |  |  |  |  |  |  |  |  |  |  |  |  | 
